As a reminder, the IC50 is the concentration at which inhibition is half-maximal. The term EC50 denotes the concentration needed to bring the measured effect to its halfway point.

In ChEMBL document CHEMBL4680084, “New β-Lactam Derivatives Modulate Cell Adhesion and Signaling Mediated by RGD-Binding and Leukocyte Integrins” (J Med Chem, 2016) one finds IC50, Activity and EC50 data, which are given here for three molecules.

For data set [1], the target named is T1, Integrin alpha-V/beta-6 (Homo sapiens, UniProt P06756+P18564). In words: Antagonist activity at alphaVbeta6 in human HT-29 cells assessed as reduction in cell adhesion to fibronectin pre-incubated for 30 mins before fibronectin and further incubated for 1 hr by nitrophenyl-N-acetyl-beta-D-glucosaminide substrate based chromogenic assay. In outline: (§1)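 Compound or methanol vehicle pre-incubated with cells for 30 min at room temperature. Cells then plated on wells coated overnight at 4 °C with fibronectin 10 µg/mL (SK-MEL-24, K562, HT-29) or fibrinogen 10 µg/mL (MCF7, HEL). Seeding was 50,000 cells/well, or 100000 for HEL. Adhesion ran 1 h at room temperature. Wells washed with 1% BSA/PBS. Quadruplicate, at least three repeats.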

Data set [2] concerns the target T2, Integrin alpha-V/beta-5 (Homo sapiens, UniProt P06756+P18084). Briefly: Antagonist activity at alphaVbeta5 in human MCF7 cells assessed as reduction in cell adhesion to fibrinogen pre-incubated for 30 mins before fibrinogen and further incubated for 1 hr by nitrophenyl-N-acetyl-beta-D-glucosaminide substrate based chromogenic assay. An outline of the steps:
as §1

Data set [3] concerns the target T3, Integrin alpha-5/beta-1 (Homo sapiens, UniProt P05556+P08648). Briefly: Inhibition of fibronectin binding to alpha5beta1 isolated from human K562 cells incubated for 1 hr by […] competitive solid-phase binding assay. The class given is tissue-based. In outline:
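Plates coated overnight at 4 °C in carbonate buffer pH 9.6 with fibronectin 0.5 µg/mL (αvβ3, αvβ6, α5β1), fibrinogen 10 µg/mL (αIIbβ3, αvβ5) or ICAM-1 (αLβ2). Blocked 1 h in buffer containing Ca/Mg/Mn 1 mM each and 1% BSA. Purified integrin (3–10 µg/mL) incubated with compound (10⁻⁴–10⁻¹⁰ M) 1 h at room temperature. Bound integrin detected with primary antibody then AlexaFluor488 secondary, Ex485/Em535. Duplicate, at least three repeats.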

In the next data set the target is Integrin alpha-4/beta-1 (Homo sapiens, UniProt P05556+P13612). Briefly: Antagonist activity at alpha4beta1 in human Jurkat E6.1 cells assessed as reduction in cell adhesion to VCAM1 pre-incubated for 30 mins before VCAM1 and further incubated for 30 mins by […]. The data set is classed as cell-based.
For data set [4], the target named is T3, Integrin alpha-5/beta-1. Briefly: Agonist activity at alpha5beta1 in human K562 cells assessed as assessed as increase in ERK1/2 phosphorylation at 1 to 100 nM by Western blot analysis. The class given is cell-based. The note with it: filed as agonist, dose 1-100 nM. In general terms: Immunoblotting shows a protein as a band on a membrane.
Data set [5] deals with T4, Integrin alpha-V/beta-3 (Homo sapiens, UniProt P05106+P06756). Briefly: Antagonist activity at alphaVbeta3 in human SK-MEL-24 cells assessed as reduction in cell adhesion to fibronectin pre-incubated for 30 mins before fibronectin and further incubated for 1 hr by nitrophenyl-N-acetyl-beta-D-glucosaminide substrate based chromogenic assay. In outline: as §1
The target in data set [6] is T5, Integrin alpha-IIb/beta-3 (Homo sapiens, UniProt P05106+P08514). Briefly: Agonist activity at alpha2bbeta3 in human K562 cells assessed as increase in cell adhesion to fibrinogen pre-incubated for 30 mins and further incubated for 1 hr in presence of alpha2bbeta3 antagonist Tirofiban by nitrophenyl-N-acetyl-beta-D-glucosaminide substrate based chromogenic assay. The settings on record: time 90.0 min.

Another data set has as its system HT-29. In words: Toxicity in human HT-29 cells assessed as induction of cell necrosis and/or apoptosis incubated for 3 hrs by annexin V-PE and 7-AAD staining based by flow cytometry. The note with it: ht-29, 3 h. An outline of the steps:
(§2)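 After 3 h incubation, cells resuspended in complete medium and stained with annexin V-PE/7-AAD reagent for 20 min at room temperature in the dark. Flow cytometry sorted cells into viable, early apoptotic and late apoptotic/necrotic populations.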
(In general: A flow cytometer gives signals particle by particle.)

Data set [7] concerns the target T1, Integrin alpha-V/beta-6. Briefly: Inhibition of fibronectin binding to alphaVbeta6 isolated form human HT-29 cells incubated for 1 hr by […] competitive solid-phase binding assay. The data set is classed as tissue-based.
The next data set deals with K562. Briefly: Toxicity in human K562 cells assessed as induction of cell necrosis and/or apoptosis incubated for 3 hrs by annexin V-PE and 7-AAD staining based by flow cytometry. The note with it: k562, 3 h. In outline:
as §2

Data set [8] concerns the target Integrin alpha-L/beta-2 (LFA-1) (Homo sapiens, UniProt P05107+P20701). Briefly: Antagonist activity at alphaLbeta2 in human Jurkat E6.1 cells assessed as reduction in cell adhesion to ICAM1 pre-incubated for 30 mins before ICAM1 and further incubated for 30 mins by […]. The data set is classed as cell-based. An outline of the steps: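 Jurkat E6.1 cells labelled with CellTracker green CMFDA (12.5 µM, 30 min, 37 °C), washed, then pre-incubated 30 min at 37 °C with compound or methanol. Plated at 500,000/well on VCAM-1 (α4β1) or ICAM-1 (αLβ2) coated wells (5 µg/mL) for 30 min at 37 °C. Cells lysed in 0.5% Triton X-100; fluorescence read Ex485/Em535. Quadruplicate, at least three repeats.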

The target of data set [9] is T4, Integrin alpha-V/beta-3. Briefly: Inhibition of fibronectin binding to human recombinant alphaVbeta3 expressed in HEK293 cells incubated for 1 hr by […] competitive solid-phase binding assay. The class given is cell-based.
The test system of another data set is MCF7. Briefly: Toxicity in human MCF7 cells assessed as induction of cell necrosis and/or apoptosis incubated for 3 hrs by annexin V-PE and 7-AAD staining based by flow cytometry. The note with it: mcf7, 3 h. In outline:
as §2

In data set [10] the target is T3, Integrin alpha-5/beta-1. Briefly: Agonist activity at alpha5beta1 in human K562 cells assessed as increase in cell adhesion to fibronectin pre-incubated for 30 mins before fibronectin and further incubated for 1 hr by nitrophenyl-N-acetyl-beta-D-glucosaminide substrate based chromogenic assay. An outline of the steps:
(§3)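 Compound or methanol vehicle pre-incubated with cells for 30 min at room temperature. Cells then plated on wells coated overnight at 4 °C with fibronectin 10 µg/mL (SK-MEL-24, K562, HT-29) or fibrinogen 10 µg/mL (MCF7, HEL). Seeding was 50,000 cells/well, or 100000 for HEL. Adhesion ran 1 h at room temperature. Wells washed with 1% BSA/PBS. Adherent cells read by hexosaminidase substrate, absorbance 405 nm. Quadruplicate, at least three repeats.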

The next data set relates to HEL. In words: Toxicity in human HEL cells assessed as induction of cell necrosis and/or apoptosis incubated for 3 hrs by annexin V-PE and 7-AAD staining based by flow cytometry. In outline: as §2
The target of data set [11] is T2, Integrin alpha-V/beta-5. In words: Inhibition of fibrinogen binding to alphaVbeta5 isolated form human mCf7 cells incubated for 1 hr by […] competitive solid-phase binding assay.
The target in data set [12] is T5, Integrin alpha-IIb/beta-3. Briefly: Antagonist activity at alpha2bbeta3 in human HEL cells assessed as reduction in cell adhesion to fibrinogen pre-incubated for 30 mins before fibrinogen and further incubated for 1 hr by nitrophenyl-N-acetyl-beta-D-glucosaminide substrate based chromogenic assay. An outline of the steps: as §1
Data set [13] addresses T1, Integrin alpha-V/beta-6. In words: Agonist activity at alphaVbeta6 in human HT-29 cells assessed as increase in cell adhesion to fibronectin pre-incubated for 30 mins before fibronectin and further incubated for 1 hr by nitrophenyl-N-acetyl-beta-D-glucosaminide substrate based chromogenic assay. In outline: as §3
The target in data set [14] is T2, Integrin alpha-V/beta-5. In words: Agonist activity at alphaVbeta5 in human MCF7 cells assessed as increase in cell adhesion to fibrinogen pre-incubated for 30 mins before fibrinogen and further incubated for 1 hr by nitrophenyl-N-acetyl-beta-D-glucosaminide substrate based chromogenic assay. An outline of the steps: as §3
Data set [15] concerns the target T3, Integrin alpha-5/beta-1. In words: Agonist activity at alpha5beta1 in human K562 cells assessed as increase in cell adhesion to fibronectin pre-incubated for 30 mins and further incubated for 1 hr by nitrophenyl-N-acetyl-beta-D-glucosaminide substrate based chromogenic assay. The settings on record: filed as agonist, time 90.0 min. In outline:
as §3

Another data set has as its system SK-MEL-24. Briefly: Toxicity in human SK-MEL-24 cells assessed as induction of cell necrosis and/or apoptosis incubated for 3 hrs by annexin V-PE and 7-AAD staining based by flow cytometry. The settings on record: sk-mel-24, 3 h. An outline of the steps:
as §2

The source made the active and inactive calls. No cut-off for these calls is given here.

In the case of `Cc1ccccc1NC(=O)N1C(=O)CC1CC(=O)NCC(=O)O` (stereo not drawn), the IC50 at Integrin alpha-V/beta-6 [1] was above 5000 nM; at Integrin alpha-V/beta-5 [2], above 5000 nM; at Integrin alpha-5/beta-1 [3], 52 nM; at Integrin alpha-4/beta-1, above 5000 nM; on Integrin alpha-V/beta-3 [5], above 5000 nM; at Integrin alpha-V/beta-6 [7], above 1000 nM. Besides, the IC50 is above 5000 nM in data set [8], above 1000 nM on Integrin alpha-V/beta-3 [9], above 1000 nM at Integrin alpha-V/beta-5 [11] and above 5000 nM in data set [12]. In addition, the Activity result at Integrin alpha-5/beta-1 [4] was “Dose-dependent effect”; in the data set on HT-29 it was “Non-Toxic”; with K562, “Non-Toxic”; in the data set with MCF7, “Non-Toxic”; in the data set on HEL, “Non-Toxic”; on Integrin alpha-5/beta-1 [15], “Dose-dependent effect”. Besides, in the data set with SK-MEL-24, the Activity result is given as “Non-Toxic”. Also, in data set [6] (filed as agonist), the result was Active. The EC50 on Integrin alpha-5/beta-1 [10] is 9.9 nM; on Integrin alpha-V/beta-6 [13], above 5000 nM; at Integrin alpha-V/beta-5 [14], above 5000 nM.
Turning to `NCc1ccc(NC(=O)N2C(=O)CC2CC(=O)NCCC(=O)O)cc1.O=C(O)C(F)(F)F` (stereo not drawn), the IC50 on Integrin alpha-V/beta-6 [1] was above 5000 nM; on Integrin alpha-V/beta-5 [2] it was above 5000 nM; on Integrin alpha-5/beta-1 [3], 5.5 nM; on Integrin alpha-4/beta-1, above 5000 nM; at Integrin alpha-V/beta-3 [5], above 5000 nM; at Integrin alpha-V/beta-6 [7], above 1000 nM. Besides, the IC50 was above 5000 nM in data set [8], above 1000 nM at Integrin alpha-V/beta-3 [9], above 1000 nM on Integrin alpha-V/beta-5 [11] and 1560 nM in [12]. Besides, the Activity result on Integrin alpha-5/beta-1 [4] was “Dose-dependent effect”; in the data set with HT-29, “Non-Toxic”; in the data set with K562, “Non-Toxic”; in the data set on MCF7, “Non-Toxic”; in the data set with HEL it was “Non-Toxic”; on Integrin alpha-5/beta-1 [15], “Dose-dependent effect”. The Activity result in the data set on SK-MEL-24 is given as “Non-Toxic”. Further, in data set [6], the result was inactive. Also, the EC50 at Integrin alpha-5/beta-1 [10] was 6.7 nM; at Integrin alpha-V/beta-6 [13] it was above 5000 nM; on Integrin alpha-V/beta-5 [14] it was above 5000 nM.
Consider `Nc1ccc(CNC(=O)N2C(=O)CC2CC(=O)O)cc1.O=C(O)C(F)(F)F` (stereo not drawn), for which the 50% inhibitory concentration (IC50) was above 5000 nM at Integrin alpha-V/beta-6 [1]; above 5000 nM at Integrin alpha-V/beta-5 [2]; 9.7 nM on Integrin alpha-5/beta-1 [3]; 574 nM at Integrin alpha-4/beta-1; 71.7 nM on Integrin alpha-V/beta-3 [5]; above 1000 nM on Integrin alpha-V/beta-6 [7]. The IC50 in data set [8] was 0.39 nM; at Integrin alpha-V/beta-3 [9], 9.9 nM; at Integrin alpha-V/beta-5 [11], above 1000 nM; in [12] it was above 5000 nM. Also, the outcome (on Integrin alpha-5/beta-1 [4]; in [6] (filed as agonist)) was Active. Also, the Activity result with HT-29 is “Non-Toxic”; in the data set with K562 it was “Non-Toxic”; with MCF7, “Non-Toxic”; in the data set on HEL, “Non-Toxic”; on Integrin alpha-5/beta-1 [15], “Dose-dependent effect”; with SK-MEL-24, “Non-Toxic”. Also, the 50% effective concentration (EC50) at Integrin alpha-5/beta-1 [10] was 44.5 nM; at Integrin alpha-V/beta-6 [13], above 5000 nM; at Integrin alpha-V/beta-5 [14], above 5000 nM.
